Measured values from ChEMBL document CHEMBL3352347, “ΔF508-CFTR correctors: synthesis and evaluation of thiazole-tethered imidazolones, oxazoles, oxadiazoles, and thiadiazoles” (Bioorg Med Chem Lett, 2014).

target: Cystic fibrosis transmembrane conductance regulator (Homo sapiens, UniProt P13569); test: (§1) Activity of human CFTR F508 deletion mutant expressed in FRT cells assessed as potentiation of genistein-induced iodine ion influx after 24 hrs by YFP-H148Q/I152L fluorescent quenching assay; format: cell-based; settings: frt
Sequence (P13569 as listed by the source): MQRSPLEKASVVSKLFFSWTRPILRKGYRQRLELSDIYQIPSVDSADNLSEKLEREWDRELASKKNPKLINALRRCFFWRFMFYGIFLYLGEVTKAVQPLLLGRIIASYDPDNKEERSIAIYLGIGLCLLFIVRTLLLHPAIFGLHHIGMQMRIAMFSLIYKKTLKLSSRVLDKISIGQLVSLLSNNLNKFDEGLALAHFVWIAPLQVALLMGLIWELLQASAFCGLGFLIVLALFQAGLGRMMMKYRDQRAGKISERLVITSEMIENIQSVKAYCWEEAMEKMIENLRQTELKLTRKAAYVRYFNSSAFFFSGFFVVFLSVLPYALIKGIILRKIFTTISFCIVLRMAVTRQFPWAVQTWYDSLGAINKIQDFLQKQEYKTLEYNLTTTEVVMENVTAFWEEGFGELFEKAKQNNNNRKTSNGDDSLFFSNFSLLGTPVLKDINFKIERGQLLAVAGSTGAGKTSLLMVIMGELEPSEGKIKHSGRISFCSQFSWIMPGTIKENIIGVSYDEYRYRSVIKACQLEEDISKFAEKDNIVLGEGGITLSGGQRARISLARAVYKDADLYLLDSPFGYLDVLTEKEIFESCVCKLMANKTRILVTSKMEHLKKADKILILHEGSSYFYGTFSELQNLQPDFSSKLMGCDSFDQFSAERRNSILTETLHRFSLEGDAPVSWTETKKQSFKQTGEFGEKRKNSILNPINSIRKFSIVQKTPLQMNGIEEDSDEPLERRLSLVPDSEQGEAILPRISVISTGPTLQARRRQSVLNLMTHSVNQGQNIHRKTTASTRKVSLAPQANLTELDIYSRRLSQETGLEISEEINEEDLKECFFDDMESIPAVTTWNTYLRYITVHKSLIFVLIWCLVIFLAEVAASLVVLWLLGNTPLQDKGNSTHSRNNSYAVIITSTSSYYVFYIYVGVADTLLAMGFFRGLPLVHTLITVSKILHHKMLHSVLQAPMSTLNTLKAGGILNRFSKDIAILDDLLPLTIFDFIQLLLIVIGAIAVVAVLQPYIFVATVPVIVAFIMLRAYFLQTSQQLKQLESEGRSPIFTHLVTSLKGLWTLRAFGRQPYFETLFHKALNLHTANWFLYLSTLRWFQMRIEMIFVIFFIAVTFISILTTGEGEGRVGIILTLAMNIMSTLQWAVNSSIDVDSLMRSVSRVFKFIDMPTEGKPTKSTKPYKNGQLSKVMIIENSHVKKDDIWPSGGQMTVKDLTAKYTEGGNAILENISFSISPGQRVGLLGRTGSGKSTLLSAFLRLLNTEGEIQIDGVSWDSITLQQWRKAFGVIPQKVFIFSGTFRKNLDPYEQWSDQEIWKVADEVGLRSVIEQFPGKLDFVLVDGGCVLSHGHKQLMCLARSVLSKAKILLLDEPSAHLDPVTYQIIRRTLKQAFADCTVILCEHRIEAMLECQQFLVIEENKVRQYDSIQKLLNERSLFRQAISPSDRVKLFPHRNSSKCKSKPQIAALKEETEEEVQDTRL
Method in brief: (§2)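 FRT cells co-expressing human ΔF508-CFTR and the iodide-sensitive YFP-H148Q/I152L sensor were incubated 24 h with each compound. Iodide influx, used as a chloride surrogate, was then read from the kinetics of YFP quenching after iodide addition, with cells stimulated by a cAMP agonist plus genistein. Corrector activity was derived from influx versus concentration data.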

Row | Structure (SMILES) | EC50
1 | COc1ccc(Cl)cc1Nc1nnc(-c2csc(NC(=O)C(C)(C)C)n2)s1 | Not Active
2 | COc1ccc(Cl)cc1-n1cc(-c2sc(NC(=O)C(C)(C)C)nc2C)[nH]c1=O | Not Active
3 | COc1ccc(Cl)cc1Nc1nc(C)c(-c2csc(NC(=O)C(C)(C)C)n2)s1 | Not Active

target: Cystic fibrosis transmembrane conductance regulator (Homo sapiens, UniProt P13569, F508DEL); test: as §1; format: cell-based; settings: not given; method in brief: as §2
Sequence (P13569 as listed by the source): as above

Row | Structure (SMILES) | EC50 [µM]
4 | COc1ccc(Cl)cc1Nc1nc(-c2sc(NC(=O)C(C)(C)C)nc2C)cs1 | 0.87
5 | COc1ccc(Cl)cc1Nc1nc(-c2nnc(NC(=O)C(C)(C)C)o2)cs1 | 0.59
6 | COc1ccc(Cl)cc1Nc1nnc(-c2csc(NC(=O)C(C)(C)C)n2)o1 | 0.66
7 | COc1ccc(Cl)cc1Nc1ncc(-c2sc(NC(=O)C(C)(C)C)nc2C)o1 | 0.74
